Assay outcomes (PubChem BioAssay)
Kir21 inh – Kir2.1 (mouse) channel inhibition; P35561; HEK293-Kir2.1, FluxOR thallium flux fluorescence; hits give low values; B-score at 10 µM; actives 0.85% (n = 310,000);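 active means fluorescence ratio B-score at or below minus 3 SD of library scores, with starting-brightness B-score within 2 SD, cut at about -4.2 in these data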;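 further: channel flux triggered by added potassium and thallium sulfate stimulus; B-score of peak minus minimum fluorescence over baseline after thallium stimulus; more negative B-score means stronger Kir2.1 block with less thallium influx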
KCNQ1 act – human KCNQ1 channel potentiation or activation. B-score at 10 µM. P51787. CHO-K1 KCNQ1, thallium flux FluxOR fluorescence; hits give high values. actives 0.35% (n = 310,000);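 active means fluorescence ratio B-score, a plate-corrected score, at least three library SD, with initial intensity B-score within 5 SD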
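Medium – assay buffer, equal DMSO in all wells · Material – CHO-K1 cell line with stable KCNQ1 potassium channel expression · Signal – kinetic FluxOR thallium fluorescence, 10-s 1-Hz baseline, 110-s post-stimulus read · Compound – single concentration per compound, DMSO matched to controls · Schedule – 37 °C overnight plating, 90-min dark dye load, 20-min compound pretreatment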
KCNQ1 block – blocks the human KCNQ1 potassium channel | P51787 | CHO-K1 KCNQ1, FluxOR thallium flux fluorescence; hits give high values | B-score at 10 µM | actives 1.3% (n = 310,000);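 active means compounds whose thallium flux B-score, printed positive for inhibition, exceeds three library SD while starting fluorescence stays within three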;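 further: channel opened by potassium depolarization with thallium stimulus after 20 min compound exposure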
KCNK9 inh-1 – human KCNK9 channel inhibition; Q9NPC2; HEK293 KCNK9, FluxOR thallium flux fluorescence; hits give low values; B-score at 10 µM; actives 1.2% (n = 310,000); AID 488922;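 active means ratio B-score over 3 SD below the library mean, with starting fluorescence within 5 SD of its mean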;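 further: negative B-score means less thallium flux so channel inhibition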
KCNK3 inh – human KCNK3 channel inhibition, primary screen; B-score at 10 µM; actives 0.84% (n = 340,000); O14649; CHO-KCNK3 thallium flux, FluxOR fluorescence; hits give low values;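 active means B-score under library mean minus 4 SD, starting fluorescence ratio at most library mean plus 5 SD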;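 further: more negative B-score means stronger inhibition of thallium flux through KCNK3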
hERG protect – hERG (human) protection from proarrhythmic block. CHO-hERG, FluxOR thallium flux, dofetilide IC70 present. activation (rescue from dofetilide block), less the hit threshold, % at 10 µM. actives 0.51% (n = 310,000);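 active means activation above the mean of controls blocked by dofetilide plus 5 SD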;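 further: thallium influx through hERG after potassium depolarization seen as dye fluorescence rise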
Target sequence (Q12809 whole entry, looked up): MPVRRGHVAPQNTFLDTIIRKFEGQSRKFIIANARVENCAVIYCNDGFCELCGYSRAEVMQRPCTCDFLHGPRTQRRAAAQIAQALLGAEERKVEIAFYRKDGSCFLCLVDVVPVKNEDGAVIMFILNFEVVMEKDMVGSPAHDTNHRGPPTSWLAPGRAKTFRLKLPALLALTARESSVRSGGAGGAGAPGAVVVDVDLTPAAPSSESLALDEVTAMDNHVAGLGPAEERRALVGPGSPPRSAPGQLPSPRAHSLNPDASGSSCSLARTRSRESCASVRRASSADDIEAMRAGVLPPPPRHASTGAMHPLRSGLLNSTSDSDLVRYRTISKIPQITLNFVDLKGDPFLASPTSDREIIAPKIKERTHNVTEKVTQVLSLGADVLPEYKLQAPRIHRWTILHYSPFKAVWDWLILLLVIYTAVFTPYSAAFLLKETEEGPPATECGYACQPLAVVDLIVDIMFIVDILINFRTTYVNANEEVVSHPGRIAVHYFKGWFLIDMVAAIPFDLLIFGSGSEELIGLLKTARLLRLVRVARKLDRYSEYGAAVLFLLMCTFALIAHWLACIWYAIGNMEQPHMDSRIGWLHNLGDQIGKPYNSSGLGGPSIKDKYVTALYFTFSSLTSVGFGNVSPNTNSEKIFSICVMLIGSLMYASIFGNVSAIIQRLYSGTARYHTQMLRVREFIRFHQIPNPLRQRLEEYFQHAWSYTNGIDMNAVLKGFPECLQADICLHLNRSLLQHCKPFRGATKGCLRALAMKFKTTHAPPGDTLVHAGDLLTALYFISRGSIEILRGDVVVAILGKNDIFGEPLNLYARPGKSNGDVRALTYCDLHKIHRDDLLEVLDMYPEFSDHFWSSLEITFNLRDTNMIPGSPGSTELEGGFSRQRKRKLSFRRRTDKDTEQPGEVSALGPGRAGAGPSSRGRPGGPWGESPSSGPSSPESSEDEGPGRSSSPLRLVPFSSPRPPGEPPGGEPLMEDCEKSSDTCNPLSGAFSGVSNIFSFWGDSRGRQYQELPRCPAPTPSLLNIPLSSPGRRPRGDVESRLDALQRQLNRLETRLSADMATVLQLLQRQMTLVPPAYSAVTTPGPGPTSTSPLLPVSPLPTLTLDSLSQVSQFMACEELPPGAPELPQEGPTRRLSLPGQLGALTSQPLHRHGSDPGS
hERG inh – blocks human hERG, in counter-screen for Kir2.1 inhibitors | shares compounds with Kir21 inh | hERG-expressing cells, thallium flux | inhibition, % at 10 µM | actives 20% (n = 320) | AID 2236;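 further: host cells are CHO cells stably expressing hERG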
KCNK9 inh-2 – selectivity of Kir2.1 inhibitors: effect on human KCNK9; inhibition, % at 10 µM; actives 5% (n = 320); shares compounds with Kir21 inh; KCNK9-expressing cells, ion flux inhibition
Kir21 ephys inh – mouse Kir2.1 inward rectifier channel inhibition | Kir2.1 cells, automated patch-clamp current inhibition | shares compounds with Kir21 inh | actives 71% (n = 320) | AID 463252 | inhibition, % at 25 µM
The depositor's hits bear a star; i = inactive; x = not tested or not shown. In the library only some 3.7% were active in any assay of this set; here they are far more common. Unless noted, how the calls were made is not given here.

SMILES	Kir21 inh	KCNQ1 act	KCNQ1 block	KCNK9 inh-1	KCNK3 inh	hERG protect	hERG inh	KCNK9 inh-2	Kir21 ephys inh
CCN1C(=O)c2cccc3c(Cl)ccc(c23)C1=O	0.14	i	i	i	i	-5	x	x	x
Cc1cc(Cl)ccc1OC(C)C(=O)NC(C)C1CCCO1 (centres undefined)	-8.5*	i	i	i	i	-10	i	i	9.2%*
OCC[C@@H]1C[C@H](O)[C@@H](O)[C@]2(Cc3ccccc3CCO2)O1	-0.92	i	i	i	i	-11	x	x	x
COc1ccc(Nc2ccnc3ccccc23)cc1	-15*	i	i	i	i	-10	i	i	82%*
O=C(O)CCn1c(SCc2ccccc2)nc2ccccc21	0.68	i	i	i	i	-3	x	x	x
COc1ccc(CCN(C)C(=O)c2oc3ccccc3c2C)cc1OC	-6.5*	i	i	i	i	-13	i	i	61%*
O=C(CN1C(=O)NC2(CCCc3ccccc32)C1=O)c1ccc(Br)cc1 (centres undefined)	1.1	i	i	i	i	-10	x	x	x
CCc1ccc(S(=O)(=O)NCCOc2cccc3cccnc23)cc1	-7*	i	i	i	i	-6	i	i	i
S=c1[nH]nc(-c2cccs2)n1C1CCCCC1	-3	i	i	i	i	-9	x	x	x
COc1ccc(C2CC(O)(c3ccccc3)Oc3cc(OC)c(OC)c(OC)c32)cc1 (centres undefined)	0.65	i	i	i	i	-7	x	x	x
N#C/C(=C/c1ccc(N2CCOCC2)o1)C(=O)NC1CCCCC1	-5.8	i	7*	i	i	-24	x	x	x
O=C(CC1C(=O)NCCN1Cc1c(F)cccc1Cl)NCCCOc1cccnc1 (centres undefined)	0.08	i	i	i	i	-5	x	x	x
O=C(COc1ccccc1CNCc1ccccc1)Nc1ccccc1	-10*	i	i	i	i	-12	49%*	i	43%*
CCOCCn1c(C)c(C(=O)OCC)c2cc(O)c3ccccc3c21	x	x	x	x	i	x	x	x	x
CCC(C)NC(=O)c1cccc(OCc2c(C)noc2C)c1 (centres undefined)	-0.91	i	i	i	i	-10	x	x	x
O=C(Nc1nc(-c2cc(F)ccc2F)cs1)C1=NN(c2ccccc2)C(=O)CC1	-0.34	i	i	i	i	-12	x	x	x
COCCNCC(O)CON=C1c2ccccc2-c2ccccc21 (centres undefined)	-7*	i	i	i	i	-27	i	i	19%*
COC(=O)NCc1ccc2c(c1)OCO2	1.4	i	i	i	i	-8	x	x	x
CC(C)(c1ccccc1)c1ccc(OCCCNCCO)cc1	-8.6*	i	i	i	i	-11	i	i	59%*
COc1cccc(-c2nc(COc3ccc(Cl)cc3Cl)no2)c1	-0.06	i	i	i	i	-14	x	x	x
CCOC(=O)C(=CNc1ccc(NC2=NCC(C)(C)S2)cc1)C(=O)OCC	-7*	i	i	i	i	-10	i	i	22%*
CC(CCc1ccccc1)NC(=O)CC(C)c1ccccc1 (centres undefined)	-8*	i	i	i	i	-5	i	i	38%*
COc1ccc(-c2nn(Cc3ccccc3)cc2C(=O)N2CCN(c3ncccn3)CC2)cc1	x	x	x	x	i	x	x	x	x
Cn1cc(SCC(=O)N2CCOCC2)c2ccccc21	1.1	i	i	i	i	-5	x	x	x
O=C1COc2ccc(C(=O)COC(=O)c3cc(S(=O)(=O)N4CCOCC4)ccc3F)cc2N1	0.88	i	i	i	i	-9	x	x	x
SMILES	Kir21 inh	KCNQ1 act	KCNQ1 block	KCNK9 inh-1	KCNK3 inh	hERG protect	hERG inh	KCNK9 inh-2	Kir21 ephys inh
CN(C)C(CNC(=O)CCc1nc2cc(Cl)ccc2n(Cc2ccccc2)c1=O)c1ccccc1 (centres undefined)	-6.4*	i	i	i	i	-20	71%*	i	i
C[C@@H]1C=C(C(=O)NCc2nc3ccccc3[nH]2)O[C@H](OCCCCO)C1	0.05	i	i	i	i	-6	x	x	x
CCCCOc1c(Br)cc(/C=N/O)cc1OCC	-7.3*	i	i	i	i	-3	i	i	11%*
Cc1nc(-c2ccc(F)cc2)c(CC(=O)N(C)CC(=O)Nc2ccc(Cl)c(C(F)(F)F)c2)s1	x	x	x	x	i	x	x	x	x
Cc1c(C(=O)N/N=C/c2cccs2)nnn1-c1nonc1N	-0.06	i	i	i	i	-10	x	x	x
Fc1ccccc1-c1nc(NC2CCCC2)c2ccccc2n1	1.1	i	6*	i	i	-13	x	x	x
COc1ccc(C(=O)NCCN2C(=O)S/C(=C\c3cccnc3)C2=O)cc1[N+](=O)[O-]	0.94	i	i	i	i	-10	x	x	x
Cc1ccc(S(=O)(=O)NCC(C)n2nc(C)cc2C)cc1 (centres undefined)	-0.09	i	i	i	i	1	x	x	x
Clc1ccc(-c2cc(C3CCNCC3)[nH]n2)cc1	-8.9*	i	i	i	i	-11	i	i	i
CC(C)CCC(CCNCc1ccccn1)c1ccc(Cl)cc1 (centres undefined)	-6.7*	i	i	i	i	-14	70%*	i	i
Cc1cc(OCC(O)CN2CCc3ccccc3C2)cc(C(C)C)c1 (centres undefined)	-13*	i	i	i	i	-12	58%*	i	6.0%*
C/C(=N\NC(=S)NCc1ccccc1)c1ccccc1	0.44	i	i	i	i	-10	x	x	x
COc1cc(CNCc2ccc(Br)cc2)cc(OC)c1	-7.5*	i	i	i	i	-3	i	i	72%*
O=C(O)c1cc2ccccc2c(N=Nc2cccnc2)c1O	0.4	i	i	i	i	-7	x	x	x
